Results as given in article PMC6606825 (Journal of Ginseng Research, 2018).

Test: Pharmacokinetics of CK and its metabolite 20
Assay type: in vivo, healthy Chinese volunteers
In short: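 Healthy adults given one oral tablet dose fasting (overnight, or 10 h in a crossover food-effect arm); 30 subjects from the 100/200/400 mg groups were pooled with 24 from 200 mg fasting periods. Plasma was stored at −70°C, extracted with MTBE plus internal standards and assayed by LC-MS/MS. Cmax was observed and AUClast calculated by linear trapezoid, each divided by dose. The metabolite/parent ratio was also calculated. Genotyping used Sequenom MassARRAY, and log-transformed values were compared by one-way ANOVA.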

[1] = ABCC4 rs1151471 CC, n = 2, mean (SD)

CC(C)=CCC[C@](C)(O)[C@H]1CC[C@]2(C)[C@@H]1[C@H](O)C[C@@H]1[C@@]3(C)CC[C@H](O)C(C)(C)[C@@H]3CC[C@]12C [20(S)-PPD, 20(S)-protopanaxadiol]
20(S)-PPD AUClast/D (ABCB1 rs1045642 AA, mean (SD)): 0.59 (0.42)
20(S)-PPD Cmax/D (ABCB1 rs1045642 AA, mean (SD)): 0.02 (0.02)
Ratio 20(S)-PPD/CK AUClast/D (ABCB1 rs1045642 AA, mean (SD)): 1.99 (1.55) %
Ratio 20(S)-PPD/CK Cmax/D (ABCB1 rs1045642 AA, mean (SD)): 0.54 (0.42) %
20(S)-PPD AUClast/D (ABCB1 rs1045642 AG, mean (SD)): 0.87 (0.93)
20(S)-PPD Cmax/D (ABCB1 rs1045642 AG, mean (SD)): 0.03 (0.03)
Ratio 20(S)-PPD/CK AUClast/D (ABCB1 rs1045642 AG, mean (SD)): 5.28 (8.05) %
Ratio 20(S)-PPD/CK Cmax/D (ABCB1 rs1045642 AG, mean (SD)): 1.49 (2.26) %
20(S)-PPD AUClast/D (ABCB1 rs1045642 GG, mean (SD)): 0.82 (0.62)
20(S)-PPD Cmax/D (ABCB1 rs1045642 GG, mean (SD)): 0.03 (0.02)
Ratio 20(S)-PPD/CK AUClast/D (ABCB1 rs1045642 GG, mean (SD)): 3.23 (2.77) %
Ratio 20(S)-PPD/CK Cmax/D (ABCB1 rs1045642 GG, mean (SD)): 0.80 (0.66) %
20(S)-PPD AUClast/D (ABCB1 rs1128503 AA, mean (SD)): 0.90 (0.79)
20(S)-PPD Cmax/D (ABCB1 rs1128503 AA, mean (SD)): 0.03 (0.03)
Ratio 20(S)-PPD/CK AUClast/D (ABCB1 rs1128503 AA, mean (SD)): 4.27 (5.15) %
Ratio 20(S)-PPD/CK Cmax/D (ABCB1 rs1128503 AA, mean (SD)): 1.30 (2.07) %
20(S)-PPD AUClast/D (ABCB1 rs1128503 AG, mean (SD)): 0.77 (0.80)
20(S)-PPD Cmax/D (ABCB1 rs1128503 AG, mean (SD)): 0.03 (0.03)
Ratio 20(S)-PPD/CK AUClast/D (ABCB1 rs1128503 AG, mean (SD)): 4.67 (7.55) %
Ratio 20(S)-PPD/CK Cmax/D (ABCB1 rs1128503 AG, mean (SD)): 1.12 (1.52) %
20(S)-PPD AUClast/D (ABCB1 rs1128503 GG, mean (SD)): 0.73 (0.70)
20(S)-PPD Cmax/D (ABCB1 rs1128503 GG, mean (SD)): 0.02 (0.02)
Ratio 20(S)-PPD/CK AUClast/D (ABCB1 rs1128503 GG, mean (SD)): 1.89 (0.94) %
Ratio 20(S)-PPD/CK Cmax/D (ABCB1 rs1128503 GG, mean (SD)): 0.46 (0.25) %
20(S)-PPD AUClast/D (ABCB1 rs2032582 AA, mean (SD)): 0.78 (0.53)
20(S)-PPD Cmax/D (ABCB1 rs2032582 AA, mean (SD)): 0.03 (0.02)
Ratio 20(S)-PPD/CK AUClast/D (ABCB1 rs2032582 AA, mean (SD)): 4.64 (7.42) %
Ratio 20(S)-PPD/CK Cmax/D (ABCB1 rs2032582 AA, mean (SD)): 1.20 (1.55) %
20(S)-PPD Cmax/D (ABCB1 rs2032582 CA, mean (SD)): 0.03 (0.03)
Ratio 20(S)-PPD/CK AUClast/D (ABCB1 rs2032582 CA, mean (SD)): 4.60 (7.08) %
Ratio 20(S)-PPD/CK Cmax/D (ABCB1 rs2032582 CA, mean (SD)): 1.34 (2.13) %
20(S)-PPD AUClast/D (ABCB1 rs2032582 CC, mean (SD)): 0.92 (0.62)
20(S)-PPD Cmax/D (ABCB1 rs2032582 CC, mean (SD)): 0.03 (0.02)
Ratio 20(S)-PPD/CK AUClast/D (ABCB1 rs2032582 CC, mean (SD)): 3.50 (2.84) %
Ratio 20(S)-PPD/CK Cmax/D (ABCB1 rs2032582 CC, mean (SD)): 0.74 (0.49) %
20(S)-PPD AUClast/D (ABCC2 rs717620 CC, mean (SD)): 0.64 (0.51)
20(S)-PPD Cmax/D (ABCC2 rs717620 CC, mean (SD)): 0.02 (0.02)
Ratio 20(S)-PPD/CK AUClast/D (ABCC2 rs717620 CC, mean (SD)): 3.02 (4.69) %
Ratio 20(S)-PPD/CK Cmax/D (ABCC2 rs717620 CC, mean (SD)): 0.77 (0.99) %
20(S)-PPD AUClast/D (ABCC2 rs717620 CT, mean (SD)): 1.09 (1.02)
20(S)-PPD Cmax/D (ABCC2 rs717620 CT, mean (SD)): 0.04 (0.04)
Ratio 20(S)-PPD/CK AUClast/D (ABCC2 rs717620 CT, mean (SD)): 6.00 (7.83) %
Ratio 20(S)-PPD/CK Cmax/D (ABCC2 rs717620 CT, mean (SD)): 1.65 (2.39) %
20(S)-PPD AUClast/D (ABCC2 rs2273697 GA, mean (SD)): 0.81 (0.63)
20(S)-PPD Cmax/D (ABCC2 rs2273697 GA, mean (SD)): 0.03 (0.02)
Ratio 20(S)-PPD/CK AUClast/D (ABCC2 rs2273697 GA, mean (SD)): 4.54 (6.68) %
Ratio 20(S)-PPD/CK Cmax/D (ABCC2 rs2273697 GA, mean (SD)): 0.96 (1.36) %
20(S)-PPD AUClast/D (ABCC2 rs2273697 GG, mean (SD)): 0.83 (0.84)
20(S)-PPD Cmax/D (ABCC2 rs2273697 GG, mean (SD)): 0.03 (0.03)
Ratio 20(S)-PPD/CK AUClast/D (ABCC2 rs2273697 GG, mean (SD)): 4.19 (6.15) %
Ratio 20(S)-PPD/CK Cmax/D (ABCC2 rs2273697 GG, mean (SD)): 1.22 (1.87) %
20(S)-PPD AUClast/D (ABCC2 rs2756109 GG, mean (SD)): 0.61 (0.41)
20(S)-PPD Cmax/D (ABCC2 rs2756109 GG, mean (SD)): 0.02 (0.02)
Ratio 20(S)-PPD/CK AUClast/D (ABCC2 rs2756109 GG, mean (SD)): 2.42 (1.84) %
20(S)-PPD AUClast/D (ABCC2 rs3740066 CC, mean (SD)): 0.64 (0.51)
20(S)-PPD Cmax/D (ABCC2 rs3740066 CC, mean (SD)): 0.02 (0.02)
Ratio 20(S)-PPD/CK AUClast/D (ABCC2 rs3740066 CC, mean (SD)): 3.03 (4.8) %
Ratio 20(S)-PPD/CK Cmax/D (ABCC2 rs3740066 CC, mean (SD)): 0.78 (1.02) %
20(S)-PPD AUClast/D (ABCC2 rs3740066 CT, mean (SD)): 1.06 (0.99)
20(S)-PPD Cmax/D (ABCC2 rs3740066 CT, mean (SD)): 0.04 (0.03)
Ratio 20(S)-PPD/CK AUClast/D (ABCC2 rs3740066 CT, mean (SD)): 5.95 (7.51) %
Ratio 20(S)-PPD/CK Cmax/D (ABCC2 rs3740066 CT, mean (SD)): 1.63 (2.29) %
20(S)-PPD AUClast/D (ABCC2 rs3740066 TT, n = 1): 0.58 (—)
20(S)-PPD Cmax/D (ABCC2 rs3740066 TT, n = 1): 0.01 (—)
Ratio 20(S)-PPD/CK AUClast/D (ABCC2 rs3740066 TT, n = 1): 1.04 (—) %
Ratio 20(S)-PPD/CK Cmax/D (ABCC2 rs3740066 TT, n = 1): 0.22 (—) %
20(S)-PPD AUClast/D (ABCC3 rs4148416 CC, mean (SD)): 0.77 (0.69)
20(S)-PPD Cmax/D (ABCC3 rs4148416 CC, mean (SD)): 0.03 (0.02)
Ratio 20(S)-PPD/CK AUClast/D (ABCC3 rs4148416 CC, mean (SD)): 3.64 (5.23) %
Ratio 20(S)-PPD/CK Cmax/D (ABCC3 rs4148416 CC, mean (SD)): 0.90 (1.07) %
20(S)-PPD AUClast/D (ABCC3 rs4148416 CT, mean (SD)): 0.99 (1.01)
20(S)-PPD Cmax/D (ABCC3 rs4148416 CT, mean (SD)): 0.04 (0.04)
Ratio 20(S)-PPD/CK AUClast/D (ABCC3 rs4148416 CT, mean (SD)): 6.12 (8.47) %
Ratio 20(S)-PPD/CK Cmax/D (ABCC3 rs4148416 CT, mean (SD)): 1.87 (2.85) %
20(S)-PPD AUClast/D (ABCC3 rs4793665 CT, mean (SD)): 0.61 (0.58)
20(S)-PPD Cmax/D (ABCC3 rs4793665 CT, mean (SD)): 0.02 (0.02)
Ratio 20(S)-PPD/CK AUClast/D (ABCC3 rs4793665 CT, mean (SD)): 2.27 (2.88) %
Ratio 20(S)-PPD/CK Cmax/D (ABCC3 rs4793665 CT, mean (SD)): 0.54 (0.52) %
20(S)-PPD AUClast/D (ABCC3 rs4793665 TT, mean (SD)): 0.89 (0.82)
20(S)-PPD Cmax/D (ABCC3 rs4793665 TT, mean (SD)): 0.03 (0.03)
Ratio 20(S)-PPD/CK AUClast/D (ABCC3 rs4793665 TT, mean (SD)): 4.86 (6.83) %
Ratio 20(S)-PPD/CK Cmax/D (ABCC3 rs4793665 TT, mean (SD)): 1.32 (1.92) %
20(S)-PPD AUClast/D (ABCC3 rs12051822 GA, mean (SD)): 1.17 (0.94)
20(S)-PPD Cmax/D (ABCC3 rs12051822 GA, mean (SD)): 0.04 (0.03)
Ratio 20(S)-PPD/CK AUClast/D (ABCC3 rs12051822 GA, mean (SD)): 6.84 (8.31) %
Ratio 20(S)-PPD/CK Cmax/D (ABCC3 rs12051822 GA, mean (SD)): 1.44 (1.56) %
20(S)-PPD AUClast/D (ABCC3 rs12051822 GG, mean (SD)): 0.74 (0.72)
20(S)-PPD Cmax/D (ABCC3 rs12051822 GG, mean (SD)): 0.03 (0.03)
Ratio 20(S)-PPD/CK AUClast/D (ABCC3 rs12051822 GG, mean (SD)): 3.60 (5.48) %
Ratio 20(S)-PPD/CK Cmax/D (ABCC3 rs12051822 GG, mean (SD)): 1.09 (1.81) %
20(S)-PPD AUClast/D [1]: 2.65 (1.59)
20(S)-PPD Cmax/D [1]: 0.09 (0.03)
Ratio 20(S)-PPD/CK AUClast/D [1]: 20.61 (14.96) %
Ratio 20(S)-PPD/CK Cmax/D [1]: 4.33 (2.43) %
20(S)-PPD AUClast/D (ABCC4 rs1151471 TC, mean (SD)): 0.99 (0.81)
20(S)-PPD Cmax/D (ABCC4 rs1151471 TC, mean (SD)): 0.04 (0.03)
Ratio 20(S)-PPD/CK AUClast/D (ABCC4 rs1151471 TC, mean (SD)): 5.99 (7.30) %
Ratio 20(S)-PPD/CK Cmax/D (ABCC4 rs1151471 TC, mean (SD)): 1.83 (2.49) %
20(S)-PPD AUClast/D (ABCC4 rs1151471 TT, mean (SD)): 0.58 (0.54)
20(S)-PPD Cmax/D (ABCC4 rs1151471 TT, mean (SD)): 0.02 (0.02)
